Data set [1] relates to Influenza A virus. Briefly: Antiviral activity against oseltamivir-resistant Influenza A/WSN/33 (H1N1) virus expressing neuraminidase H274Y mutant gene infected in BALB/c mouse assessed as survival of mouse at 45 mg/kg, im administered as single dose. Conditions: A/WSN/1933(H1N1). The format is functional, organism-based. Further details: dose 45 mg/kg. The method, boiled down: (§1)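 Male BALB/c mice, 6–8 weeks old and 20–25 g, were randomized by weight, 4 per cage, in groups of 12. Drug at 50 mg/ml in saline buffered to pH 3.0 was given by IM hip injection, first dose 1 h before challenge. Mice were infected intranasally under isoflurane with 8 × 10^3 PFU of cell-grown recombinant virus in 30 μl PBS. Mortality was recorded daily for 14 days.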

Data set [2] deals with Influenza A virus. Description: Antiviral activity against oseltamivir-resistant Influenza A/WSN/33 (H1N1) virus expressing neuraminidase H274Y mutant gene infected in BALB/c mouse assessed as survival of mouse at 90 mg/kg, im administered as single dose. Conditions: A/WSN/1933(H1N1). In kind it is functional, organism-based. Further details: dose 90 mg/kg. In short, it runs like this:
as §1

Data set [3] relates to Influenza A virus. Description: Antiviral activity against oseltamivir-resistant Influenza A/WSN/33 (H1N1) virus expressing neuraminidase H274Y mutant gene infected in BALB/c mouse assessed as survival of mouse at 45 mg/kg, im once daily for 5 days. In kind it is functional, organism-based. Also on record: dose 45 mg/kg. Conditions: A/WSN/1933(H1N1). The method, boiled down:
as §1

In data set [4] the test system is Mus musculus. Description: Toxicity against oseltamivir-resistant Influenza A/WSN/33 (H1N1) virus expressing neuraminidase H274Y mutant gene infected BALB/c mouse assessed as weight loss at 45 mg/kg, im administered as single dose and measured after 6 days. The format is organism-based. Further details: dose 45 mg/kg, route intramuscular. Conditions: in vivo, 144 h. In short, it runs like this:
(§2)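 Male BALB/c mice, groups of 12, received IM drug at 50 mg/ml in pH 3.0 buffered saline, starting 1 h before intranasal infection with 8 × 10^3 PFU of recombinant virus. Body weight was monitored daily for 14 days. Mean weight loss was compared across regimens by one-way ANOVA, with uninfected PBS-treated mice as reference.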

Data set [5] concerns Mus musculus. Briefly: Toxicity against oseltamivir-resistant Influenza A/WSN/33 (H1N1) virus expressing neuraminidase H274Y mutant gene infected BALB/c mouse assessed as weight loss at 90 mg/kg, im administered as single dose and measured after 14 days. Also on record: dose 90 mg/kg, route intramuscular. Conditions: in vivo, 336 h. In kind it is organism-based. In short, it runs like this: as §2

Data set [6] deals with Mus musculus. Briefly: Toxicity against oseltamivir-resistant Influenza A/WSN/33 (H1N1) virus expressing neuraminidase H274Y mutant gene infected BALB/c mouse assessed as weight loss at 45 mg/kg, im once daily for 5 days measured after 14 days. In kind it is organism-based. Also on record: dose 45 mg/kg, route intramuscular. Conditions: in vivo, 336 h. In short, it runs like this: as §2

Data set [7] concerns Influenza A virus. Briefly: Antiviral activity against oseltamivir-resistant Influenza A/WSN/33 (H1N1) virus expressing neuraminidase H274Y mutant gene infected in BALB/c mouse assessed as log reduction in lung viral titer at 45 mg/kg, im administered as single dose and measured after 4 days. Conditions: route intramuscular. The format is functional, A/WSN/1933(H1N1). In short, it runs like this:
(§3)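 Male BALB/c mice received IM drug at 50 mg/ml in pH 3.0 buffered saline, starting 1 h before intranasal infection with 8 × 10^3 PFU of recombinant virus. Subgroups of 4 were sacrificed on day 4. Lungs were homogenized in 2 ml PBS with antibiotics and spun at 600 × g for 10 min. Supernatants were plaque-titrated on MDBK cells in triplicate. Comparison to untreated infected mice used a two-tailed unpaired t test.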

The subject of data set [8] is Influenza A virus. Briefly: Antiviral activity against oseltamivir-resistant Influenza A/WSN/33 (H1N1) virus expressing neuraminidase H274Y mutant gene infected in BALB/c mouse assessed as log reduction in lung viral titer at 90 mg/kg, im administered as single dose and measured after 4 days. In kind it is functional, A/WSN/1933(H1N1). Conditions: route intramuscular. The method, boiled down:
as §3

The test system of data set [9] is Influenza A virus. Briefly: Antiviral activity against oseltamivir-resistant Influenza A/WSN/33 (H1N1) virus expressing neuraminidase H274Y mutant gene infected in BALB/c mouse assessed as log reduction in lung viral titer at 45 mg/kg, im once daily for 5 days. The format is functional, A/WSN/1933(H1N1). Conditions: route intramuscular. The method, boiled down: as §3

The source made the active and inactive calls. No cut-off for these calls is given here.

With `CCC(CC)[C@H](NC(C)=O)[C@@H]1[C@H](O)[C@@H](C(=O)O)C[C@H]1NC(=N)N` [PERAMIVIR ANHYDROUS], the result in the data set on Influenza A virus [1], in the data set with Influenza A virus [2] and in the data set on Influenza A virus [3] was inactive. For the same molecule, the Activity result in the data set with Mus musculus [4] is reported as “Toxic”; in the data set with Mus musculus [5] it was “Non-toxic”; with Mus musculus [6], “Non-toxic”. In addition, the FC with Influenza A virus [7], in the data set with Influenza A virus [8] and in the data set with Influenza A virus [9] was 1.5 each time.

(Values after ChEMBL document CHEMBL1275600, “Prophylactic activity of intramuscular peramivir in mice infected with a recombinant influenza A/WSN/33 (H1N1) virus containing the H274Y neuraminidase mutation” (Antimicrob Agents Chemother, 2010).)
